CHO-K1 Ca antag: nonselective inhibitor or artifact in parental CHO-K1 cells; actives 0.6% (n = 360,000); ATP-induced calcium, Fluo-8 fluorescence; inhibition, % at 3 µM; AID 602250;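 active = inhibition above a per-plate cutoff, the plate's mean sample inhibition plus 3 SD, cut at about 24% in these data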
OX1R antag-1: human HCRTR1 antagonism; O43613; CHO/OX1R cells, Fluo-8 calcium fluorescence, orexin A; inhibition, % at 5 µM; actives 0.43% (n = 330,000); AID 434989;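 active = inhibition above its plate's threshold, mean inhibition of all tested compounds on the plate plus 3 SD, cut at about 37% in these data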
Target sequence (O43613 whole entry, looked up): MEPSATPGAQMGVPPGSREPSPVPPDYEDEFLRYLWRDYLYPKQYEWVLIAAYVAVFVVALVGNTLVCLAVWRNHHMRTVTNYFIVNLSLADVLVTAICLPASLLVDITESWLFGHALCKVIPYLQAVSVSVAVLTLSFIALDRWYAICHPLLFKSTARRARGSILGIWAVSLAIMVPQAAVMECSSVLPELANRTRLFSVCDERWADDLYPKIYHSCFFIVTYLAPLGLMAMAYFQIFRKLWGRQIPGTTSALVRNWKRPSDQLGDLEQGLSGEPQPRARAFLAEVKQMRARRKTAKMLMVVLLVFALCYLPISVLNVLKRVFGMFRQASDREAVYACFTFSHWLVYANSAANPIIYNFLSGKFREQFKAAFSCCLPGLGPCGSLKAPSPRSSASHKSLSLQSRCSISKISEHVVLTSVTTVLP
M1 ag parental: M1 agonist counterscreen hit in parental CHO-K1 cells; Fluo-8 calcium fluorescence; scaled to maximal ATP response, vehicle zero; activation, % at 3 µM; actives 0.48% (n = 360,000); AID 602248; in the data active = activation above about 15%;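 note: untransfected CHO-K1 host cells lacking M1 receptor as counterscreen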
OX1R antag-2: antagonists of human orexin 1 receptor (OX1R). O43613. OX1R-expressing cells, FRET antagonist read-out. inhibition, % at 6.6 µM. actives 1.8% (n = 330,000). AID 485270; in the data active = inhibition mostly above about 38%, no sharp cut-off; inactive = mostly below about 40%
CHO parental Ca: counter-screen: ATP calcium response change in parental CHO cells | AID 463079 | inhibition, % at 5.6 µM | parental CHO-K1, ATP-induced calcium, Fluo-8 fluorescence | actives 0.63% (n = 330,000);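 active = inhibition above that plate's mean sample inhibition plus 3 SD, cut at about 26% in these data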
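Assay system – parental CHO cells · Reagent – ATP stimulus · Detection – intracellular calcium via Fluo-8 no-wash fluorescent dye · Evaluation – percent inhibition of ATP-evoked calcium rise, normalized to controls · Controls – ATP wells versus no-ATP DMSO wells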
CHO-K1 Ca PAM: M1 PAM counterscreen hit in parental CHO-K1 cells; ATP EC20, Fluo-8 calcium fluorescence; 0% at ATP EC20, 100% at ATP max; activation, % at 3 µM; actives 0.02% (n = 360,000); AID 602247;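 active = activation above the run cutoff, the mean activation of all test compounds plus 3 SD, cut at about 40% in these data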;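 note: peak over basal fluorescence ratio in a 140 s read after ATP addition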
OX1R Fluo8 conf: confirmation of human orexin 1 receptor antagonists. actives 38% (n = 1,100). CHO/OX1R cells, orexin A calcium Fluo-8 fluorescence. shares compounds with OX1R antag-1. inhibition, % at 5 µM; in the data active = inhibition above about 29%
CHO Ca triplic: signal in parental CHO cells, OX1R antagonist counter-screen; actives 9.3% (n = 1,100); inhibition, % at 5.6 µM; shares compounds with OX1R antag-1; parental CHO-K1, ATP-induced calcium, Fluo-8 fluorescence;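 active = inhibition above a per-plate limit, the mean inhibition of that plate's test compounds plus 3 SD, cut at about 25% in these data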
Large screens that a line does not name were inactive (follow-up assays come after a bar, where shown). A selection: hits, their analogues and other compounds. The true share with any hit is near 2.9%.

C=CCOc1cccc(C(=O)/C=C2/C(=O)Nc3ccccc32)c1	none | OX1R Fluo8 conf inactive | CHO Ca triplic inactive
CC(C)c1ccc(C(=O)NNC(=O)c2ccncc2)cc1	none
CCOC(=O)CSc1nnc(-c2ccc(NS(=O)(=O)c3ccc(C)cc3)cc2)o1	none | OX1R Fluo8 conf 36 | CHO Ca triplic 27
Cc1ccc2ccccc2c1C(O)c1ncc(-c2ccc(F)cc2)[nH]1 (stereo not drawn)	none (no result: OX1R antag-1, OX1R antag-2, CHO parental Ca)
CCC[C@@H](NS(=O)(=O)c1ccc(C)cc1)C(=O)Oc1ccc2c3c(c(=O)oc2c1)CCC3	none | OX1R Fluo8 conf 39 | CHO Ca triplic inactive
CC(=O)Nc1ccc(NC(=O)c2c(-c3ccccc3)noc2C)cn1	none
O=C(COC(=O)c1cccc(S(=O)(=O)N2CCOCC2)c1)Nc1nc(-c2ccccc2Cl)cs1	none | OX1R Fluo8 conf 36 | CHO Ca triplic 26
COc1cccc(N2CCN(C(=S)Nc3ccccc3OC)CC2)c1	none
Cc1cc2nc(-c3cccnc3SCC(=O)NCc3ccco3)[nH]c2cc1C	none | OX1R Fluo8 conf inactive | CHO Ca triplic inactive
Fc1ccc2nc(Nc3nc4c(F)cccc4s3)sc2c1	OX1R antag-1 68 | OX1R Fluo8 conf 51 | CHO Ca triplic inactive
CCOc1ccc2nc(SCCNS(=O)(=O)c3ccccc3)sc2c1	OX1R antag-1 50 | OX1R Fluo8 conf inactive | CHO Ca triplic inactive
Cc1onc(-c2ccccc2)c1C(=O)NCCSCc1ccco1	none
O=S(=O)(NCc1ccccc1)c1ccc(NC(=S)NCc2ccco2)cc1	none | OX1R Fluo8 conf 40 | CHO Ca triplic inactive
COc1ccc(-c2c(C#N)c(N)nc3c2CCC3)cc1	none
O=C(Nc1cccc2ccccc12)c1ccc([N+](=O)[O-])o1	none
N=C1/C(=C\c2coc3ccc(O)cc3c2=O)C(=O)N=C2SC=CN12	M1 ag parental 33 | OX1R Fluo8 conf inactive | CHO Ca triplic 30
COc1cccc(C(=O)/C=C/Nc2ccc(S(=O)(=O)Nc3cccc(C(C)=O)c3)cc2)c1	none | OX1R Fluo8 conf inactive | CHO Ca triplic inactive
CCNC(=S)N(Cc1ccc2c(c1)OCO2)C1CC(=O)N(c2ccc(F)cc2)C1=O (stereo not drawn)	OX1R antag-1 57 | OX1R Fluo8 conf inactive | CHO Ca triplic inactive
COc1cc2c(cc1OC)CN(C(=O)Cn1ccccc1=O)CC2	OX1R antag-1 51 | OX1R Fluo8 conf inactive | CHO Ca triplic inactive
Cc1ccc(C2N(c3ccc(F)cc3)C(=O)C3CCCN32)cc1 (stereo not drawn)	none
CCOC(=O)c1sc(NC(=O)C2CC(=O)N(c3ccc(C)cc3)C2)nc1C (stereo not drawn)	none
Cc1nc(-c2ccc(NC(=O)c3ccccc3C)cc2)cs1	none
CC(=O)Nc1cc(-c2ccccc2CN(C)C)cn2c(-c3ccc(F)c(Cl)c3)cnc12	none (no result: OX1R antag-1, OX1R antag-2, CHO parental Ca)
CN(CC(=O)Nc1ccccc1Cl)C(=O)COC(=O)C1CCN(c2ccc(C(F)(F)F)cn2)CC1	none
CCN1CCN(c2cc(C)c3cc(NC(=O)c4cc(OC)cc(OC)c4)ccc3n2)CC1	none
O=C(/C=C/c1ccc(S(=O)(=O)NCc2ccco2)cc1)NCc1cccc(Cl)c1	OX1R antag-1 54 | OX1R Fluo8 conf inactive | CHO Ca triplic inactive
CC1(c2ccc(OC(F)F)cc2)NC(=O)N(CC(=O)Nc2ccc(N3CCCCC3)cc2)C1=O (stereo not drawn)	none | OX1R Fluo8 conf 62 | CHO Ca triplic 32
Cc1ccc(CNC(=O)C2CCC(=O)N(C3CCCC3)C2)c(F)c1F (stereo not drawn)	none
Cn1nc(-c2ccc(NCCO)c([N+](=O)[O-])c2)c2ccccc2c1=O	none
O=C(COC(=O)c1cc(S(=O)(=O)N2CCCC2)ccc1O)Nc1ccc(S(=O)(=O)N2CCOCC2)cc1	none
Cc1nc(SCc2nc3ccc(F)cc3[nH]2)c2oc3ccccc3c2n1	none
Cc1c(C(=O)N(C)Cc2nc3ccccc3c(=O)[nH]2)oc2ccccc12	none
O=C(CSc1ncnc2c1cnn2CCc1ccccc1)Nc1cccc(C(F)(F)F)c1	OX1R antag-1 61 | OX1R Fluo8 conf inactive | CHO Ca triplic inactive
N#CC1=C(N)N2C(=C(C#N)C1c1cccc(Br)c1)Nc1ccccc12 (stereo not drawn)	none
CC(=O)C1=C(O)C(=O)N(c2cccc(Br)c2)C1c1ccccc1Cl (stereo not drawn)	none
COc1ccc([N+](=O)[O-])cc1/C=N/NC(=O)Cc1ccccc1	none
Cc1cc(C)cc(NC(=O)c2ccc(CSc3nnc(C)s3)cc2)c1	none
O=C(c1ccccc1)c1c2c(cc3sc4ccccc4[n+]13)-c1cccc3cccc-2c13	CHO-K1 Ca antag 24, M1 ag parental 24 | OX1R Fluo8 conf 36 | CHO Ca triplic 37
CCCN(C(=O)CSc1nc2ccccc2n1CC)C1CCS(=O)(=O)C1 (stereo not drawn)	none
N#Cc1ccc(-c2cccnc2)nc1SCC(=O)c1ccccc1	OX1R antag-1 53 | OX1R Fluo8 conf inactive | CHO Ca triplic inactive
O=C(CCN1C(=O)/C(=C/c2ccccc2)SC1=S)NNC(=O)c1cccnc1	OX1R antag-1 46 | OX1R Fluo8 conf 47 | CHO Ca triplic 69
CCC(C)(C(=O)NC1CCCC1)N(C)C(=O)c1ccccn1 (stereo not drawn)	none
O=C1CC(NCc2ccccc2F)C(=O)N1c1ccccc1 (stereo not drawn)	OX1R antag-1 43 | OX1R Fluo8 conf inactive | CHO Ca triplic inactive
COCCCN(CCC#N)C(=O)c1c(-c2c(Cl)cccc2Cl)noc1C	none
COc1ccc(-c2cc(C(=O)OCc3ccccn3)c3ccccc3n2)cc1	none
CCN(c1ccccc1)S(=O)(=O)c1cc(C(=O)Nc2ccc(F)c(F)c2)ccc1F	none | OX1R Fluo8 conf 38 | CHO Ca triplic inactive
CCc1ccc(/C=C2/Sc3ccccc3N(CC(=O)NCCCOC)C2=O)cc1	none (no result: CHO-K1 Ca antag, M1 ag parental, CHO-K1 Ca PAM)
O=C(OCc1ccc(COC(=O)c2cccnc2Cl)cc1)c1cccnc1Cl	OX1R antag-1 58 | OX1R Fluo8 conf 30 | CHO Ca triplic 36
Cc1cccc(-n2c(C)c(C)c3c(N)ncnc32)c1	none
CCOC(=O)C1=CCN(S(C)(=O)=O)C1c1ccc(C)cc1 (stereo not drawn)	none (no result: OX1R antag-1, OX1R antag-2, CHO parental Ca)
Cc1c(NC(=O)COC(=O)C2=COCCO2)cccc1[N+](=O)[O-]	none

Screening data deposited in PubChem BioAssay by The Scripps Research Institute Molecular Screening Center.
